Reference: ChEMBL document CHEMBL1154353, “Stereoselective behavior of the functional diltiazem analogue 1-[(4-chlorophenyl)sulfonyl]-2-(2-thienyl)pyrrolidine, a new L-type calcium channel blocker” (J Med Chem, 2009)
pEC50, pIC50: −log10 of the molar value.

What was measured:
[1] = tested on: Aorta; assay: Vasorelaxant activity in 80 mM K+-depolarized guinea pig thoracic aortic strip assessed as inhibition of calcium-induced contraction at 100 uM; format: functional, Cavia porcellus
Procedure, shortened: (§1)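 Helicoidal guinea pig aortic strips in PSS at 35 °C, contracted with 80 mM KCl (equimolar substitution for Na+), plateau reached in about 45 min. Cumulative concentrations 0.1-500 μM in DMSO vehicle. Reported as % inhibition of contraction. IC50 by Probit analysis from log concentration-response curves (n = 6-8), not calculated when maximum effect was <50%.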

[2] = tested on: Ileum; assay: Muscle relaxant activity in 80 mM K+-depolarized guinea pig ileum longitudinal smooth muscle assessed as inhibition of calcium-induced contraction at 10 uM; format: functional, Cavia porcellus
Procedure, shortened: (§2)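 Guinea pig ileum longitudinal smooth muscle, 2 cm segments under 300-400 mg resting tension. Isometric recording in PSS, washed every 20 min for 1 h, then depolarized with 80 mM K+. Compounds added cumulatively in DMSO. Reported as % inhibition of calcium-induced contraction. IC50 from log concentration-response curves by Probit analysis.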

[3] = tested on: Aorta; assay: Ratio of compound IC50 to diltiazem IC50 for vasorelaxant activity in 80 mM K+-depolarized guinea pig thoracic aortic strip; format: functional, Cavia porcellus
[4] = Negative chronotropic activity in guinea pig right atrium assessed as decrease in atrial rate at 100 uM relative to control; format: functional, Cavia porcellus, Cardiac atrium; parameters: scale not given: the % may be the effect or the level left
Procedure, shortened: (§3)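 Spontaneously beating guinea pig right atria in PSS at 35 °C, pH 7.4, 95% O2-5% CO2, pretreatment rate 170-195 beats/min. Cumulative concentrations 0.1-100 μM, each added at steady state, DMSO ≤0.3%. Reported as % decrease in atrial rate vs control, n = 6-8.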

[5] = tested on: Ileum; assay: Muscle relaxant activity in 80 mM K+-depolarized guinea pig ileum longitudinal smooth muscle assessed as inhibition of calcium-induced contraction; format: functional, tissue-based; settings: Cavia porcellus; procedure, shortened: as §2
[6] = Negative chronotropic activity in guinea pig right atrium assessed as decrease in atrial rate at 50 uM relative to control; format: functional, Cavia porcellus, Cardiac atrium; parameters: scale not given: the % may be the effect or the level left; procedure, shortened: as §3
[7] = tested on: Aorta; assay: Vasorelaxant activity in 80 mM K+-depolarized guinea pig thoracic aortic strip assessed as inhibition of calcium-induced contraction; format: functional, tissue-based; settings: Cavia porcellus; procedure, shortened: as §1
[8] = Negative inotropic activity in guinea pig left atrium assessed as decrease in atrial tension at 10 uM relative to control; format: functional, Cavia porcellus, Cardiac atrium; parameters: scale not given: the % may be the effect or the level left
Procedure, shortened: (§4)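 Isolated guinea pig left atria paced at 1 Hz (0.6-0.8 ms pulses, about 50% threshold voltage) in PSS at 35 °C, pH 7.4, gassed 95% O2-5% CO2. Isometric tension recorded after 45-60 min stabilization. Cumulative concentrations 0.1-100 μM, DMSO ≤0.3%. Reported as % decrease in developed tension vs control (n = 4-6). EC50 by Probit analysis (n = 6-8), not calculated when maximum effect was <50%.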

[9] = Negative inotropic activity in guinea pig left atrium assessed as decrease in atrial tension; format: functional, tissue-based; settings: Cavia porcellus, Cardiac atrium; procedure, shortened: as §4
[10] = target: T1, Voltage-gated L-type calcium channel (Rattus norvegicus, UniProt P22002+Q02485+P27732); assay: Blockade of L-type calcium channel in Wistar rat tail artery smooth muscle cells assessed as inhibition of peak L-type barium current by whole cell patch clamp method
[11] = tested on: Ileum; assay: Muscle relaxant activity in 80 mM K+-depolarized guinea pig ileum longitudinal smooth muscle assessed as inhibition of calcium-induced contraction at 5 uM; format: functional, Cavia porcellus; procedure, shortened: as §2
[12] = Negative inotropic activity in guinea pig left atrium assessed as decrease in atrial tension at 100 uM relative to control; format: functional, Cavia porcellus, Cardiac atrium; parameters: scale not given: the % may be the effect or the level left; procedure, shortened: as §4
[13] = target: T1, Voltage-gated L-type calcium channel; assay: Displacement of [3H]diltiazem from […] binding site of L-type calcium channel in Wistar rat cardiomyocytes by liquid scintillation counting; format: cell-based
Procedure, shortened: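 Thawed rat cardiomyocytes (200 μg), isolated by collagenase/dispase perfusion and pooled from at least two animals. Incubated with 5 nM [3H]diltiazem and unlabeled ligand (0.1 nM to 100 μM) in 50 mM Tris pH 7.4, 25 °C, 90 min. Reaction stopped by filtration through PEI-soaked GF/B filters, then scintillation counting. Nonspecific binding defined with 100 μM diltiazem. Run in triplicate; sigmoidal fit of % specific binding.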

[14] = Ratio of diltiazem EC50 to compound EC50 for negative inotropic activity in guinea pig left atrium; format: functional, Cavia porcellus, Cardiac atrium

SMILES | pIC50 [5] | pIC50 [7] | pEC50 [9] | IC50 [10] | inhibition (INH) [13] | inhibition (INH) ([10]; rat) | inhibition (INH) [1] | inhibition (INH) [2] | Ratio IC50 [3] | Activity [4] | Activity [6] | Activity [8] | inhibition (INH) [11] | Activity [12] | Ratio EC50 [14]
CSC1=NCCCN1S(=O)(=O)c1ccc(Cl)cc1 | 4.83 |  |  |  |  |  | 57% | 83% | 9.7 | 5% |  |  |  |  | 
O=S(=O)(c1ccc(Cl)cc1)N1CCC[C@H]1c1cccs1 | 5.69 | 5.29 | 6.35 | 22200 nM |  |  | 83% |  |  |  | 7% | 96% | 69% |  | 
O=S(=O)(c1ccc(Cl)cc1)N1CCC[C@@H]1c1cccs1 | 5.97 |  | 6.64 | 27100 nM |  |  | 24% |  |  |  | 10% |  | 94% | 98% | 
COc1ccc([C@@H]2Sc3ccccc3N(CCN(C)C)C(=O)[C@@H]2OC(C)=O)cc1 [DILTIAZEM] |  | 5.59 | 6.10 |  |  |  | 88% | 98% |  |  |  |  |  |  | 

More lines, main results first:

pIC50 [5] | pIC50 [7] | pEC50 [9] | IC50 [10] | inhibition (INH) [13] | inhibition (INH) ([10]; rat) | SMILES | inhibition (INH) [1] | inhibition (INH) [2] | Ratio IC50 [3] | Activity [4] | Activity [6] | Activity [8] | inhibition (INH) [11] | Activity [12] | Ratio EC50 [14]
5.36 | 4.75 |  |  | Dose-dependent effect |  | C=CCN(c1ccccc1)S(=O)(=O)c1ccc(Cl)cc1 | 54% | 83% | 6.8 | 5% |  |  |  |  | 2.5
 |  | 7.15 |  |  |  | CCO[C@@]1(c2ccc(Br)cc2)SC=C(C)n2c1noc2=O | 11% | 3% |  | 16% |  |  |  |  | 
5.93 |  |  | 23500 nM |  | Dose-dependent effect | O=S(=O)(c1ccc(Cl)cc1)N1CCCC1c1cccs1 (racemic) | 74% | 90% | 2.2 | 4% | 4% |  | 90% |  | 2.5
